Source: PubChem BioAssay (several laboratories)
CSC inhib – cancer stem cell inhibition. hit rate 1.1% among 300,000. cancer stem cell-like cells viability, luminescence. inhibition, % at 7.5 µM; in the data active means inhibition above about 75%; inconclusive means no clear call, values can overlap the other calls; tested in HMLE shEcad cells
CHOP UPR activ – apoptotic UPR (CHOP) activation | hit rate 0.34% among 330,000 | CHO-CHOP luciferase reporter, luminescence; percent of tunicamycin response over DMSO baseline | activation, % at 10 µM | AID 449763;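 active means at 10 µM dose, activation of 40% or more, normalized to positive control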
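measured by = luciferase luminescence | assay system = CHO-CHOP cells, stable luciferase reporter of PERK-eIF2a-CHOP signalling | amount = 500 reporter cells seeded per well | timing = 6 h compound exposure at 37 °C after overnight seeding | controls = positive tunicamycin 10 µg/mL, negative DMSO alone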
Mdm2 MdmX PPI – inhibitors of human Mdm2/MdmX interaction | hit rate 3% among 330,000 | inhibition, % at 8 µM | O15151+Q00987 | SaOS-2 split-luciferase Mdm2/MdmX complementation, luminescence;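 active means inhibition of at least 50% at 8 µM in the primary screen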
XBP1 UPR activ – activators of adaptive arm of unfolded protein response (XBP1) | CHO-XBP1 luciferase reporter, IRE1-XBP1 UPR activation, luminescence; percent of tunicamycin response, DMSO as zero | activation, % at 20 µM | hit rate 0.33% among 330,000 | AID 463104;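 active means versus positive control, 20 µM dose yields 30% or more activation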
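Assay system: IRE1-XBP1 luciferase reporter CHO line. Input: 1000 cells/well. Buffer or medium: F12 with 10% serum. Doses: 20 µM, 1% DMSO. Times: overnight seeding at 37 °C, 6 h compound treatment at 37 °C. Technique: Steady-Glo luciferase glow luminescence, 10 min after reagent addition.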
T cruzi inh – T. cruzi replication inhibition | T. cruzi beta-gal in NIH3T3, luminescence, 90 h | inhibition, % (test concentration not listed) | hit rate 1.4% among 300,000 | AID 1885;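 active means mean inhibition across valid replicates above about 55%, limit read from the data; inconclusive means mean below that limit but half or more replicates reach it; inactive means mean below it, under half of replicates reach it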;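 further: signal also drops with host cell toxicity which is not excluded here; higher percent means less beta-gal luminescence so fewer parasites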
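assay system = mouse NIH/3T3 fibroblasts infected with β-gal-expressing T. cruzi Tulahuen C4 | input = 5,000 NIH/3T3 host cells per well | buffer or medium = DMEM plus 2% FBS | timing = 3 h host attachment, then at least 90 h co-culture | measured by = GalScreen luminescence, 60 min | evaluation = luminescence reflecting intracellular parasite burden, expressed as percent inhibition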
Beta cell apopt – blocks beta cell apoptosis; INS-1E cytokine-induced death, ATP luminescence, 48 h; percent of positive-control rescue, neutral wells zero; protection from apoptosis, % (test concentration not listed); hit rate 0.8% among 300,000; AID 435005;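 active means Every replicate reaches about 75%, or at least half do and their mean reaches it too, limit read from the data; inconclusive means At least half of replicates reach the limit but their mean does not; inactive means Under half of replicates reach the limit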;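 further: higher means more ATP so stronger rescue from cytokine killing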
Of the large screens only hits and unclear results are named; the others gave an inactive call. In the library only some 5% were active in any assay of this set; here they are far more common.

COc1ccccc1C(c1nnnn1Cc1ccco1)N1CCN(c2cccc(C)c2C)CC1 (centres undefined)	T cruzi inh 73.6
Cc1[nH]cnc1C(=O)N/N=C/c1ccc([N+](=O)[O-])s1	T cruzi inh 57
Cc1nn(C)c(Cl)c1CN1CCCC(CCC(=O)NCc2ccccc2F)C1 (centres undefined)	T cruzi inh 60
O=C(N/N=C/c1ccccn1)c1ccc(Br)o1	none (no result: Beta cell apopt)
O=c1cc(N2CCCCC2)c(-c2ccccc2)nn1Cc1ccccc1	CSC inhib 105
CCn1c(C)nc2cc(C(=O)NNC(=O)c3ccc(C)cc3)ccc21	none (no result: CSC inhib, T cruzi inh)
Cc1cccc(/C=N/NC(=O)c2ccc3c(c2)OCCO3)c1O	Beta cell apopt 94
CN(CCOc1ccccc1)CC(=O)Nc1ccc(Cl)c(S(=O)(=O)N(C)C)c1	T cruzi inh 66.6
CCCCCC1CCC(c2n[nH]c(=S)n2C)CC1 (centres undefined)	T cruzi inh 69.6
N#Cc1c(-c2ccccc2)cc(-c2ccc(O)cc2)nc1N	none (no result: CSC inhib, Beta cell apopt)
CCOP(=O)(OCC)c1ccc2ccc3ccccc3c(=O)c2c1	none (no result: CSC inhib, T cruzi inh)
Cc1ccc(NC(=O)CCCCCCCCCCC2COCCO2)c(C)c1 (centres undefined)	none
CC(NC(=O)c1cc(COc2ccc3ncccc3c2)on1)c1ccc(F)cc1 (centres undefined)	Beta cell apopt 105
CCOc1cc(CN2CCCC(CNC(=O)c3ccc(F)cc3)C2)ccc1OC (centres undefined)	T cruzi inh 60.6
S=C(c1c[nH]c2ccccc12)N1CCCC1	none (no result: CSC inhib)
O=C(/C=C/c1cccc(F)c1)NC1CCN(Cc2ccccc2)CC1	T cruzi inh 55
O=C(NC(=S)NNC(=O)c1cccs1)c1ccccc1	none
CCN(CC)C(=O)c1cc(-c2ccc3c(c2)OCO3)on1	none
CC(C)Cc1ccc(CN2CCCC(NC(=O)c3nn(C)c(=O)c4ccccc34)C2)cc1 (centres undefined)	T cruzi inh 60.4 (no result: CSC inhib, Beta cell apopt)
Cc1ccc(Cn2c(C3CCCN3c3nc(-c4cc(Cl)c(N)c(Cl)c4)cs3)nc3cc(Cl)c(Cl)cc32)cc1 (centres undefined)	none
S=C(NCC1CCCO1)Nc1ccccc1 (centres undefined)	none (no result: Beta cell apopt)
Cc1ccnc(SCCn2c(N3CC(C)CC(C)C3)nc3c2c(=O)n(C)c(=O)n3C)n1 (centres undefined)	none
COc1ccc(C(=O)Nc2ccc(-c3ccc(C)o3)cc2)cc1S(=O)(=O)N1CCOCC1	none
O=C(OCC(=O)N1CCCCCC1)c1ccc(F)cc1F	none (no result: CSC inhib, T cruzi inh, Beta cell apopt)
COc1ccc(/C=N/NC(=O)c2ccc(Cn3cc([N+](=O)[O-])cn3)o2)cc1O	none (no result: T cruzi inh)
Cn1c(CC(=O)Nc2ccc(F)cc2)c(Sc2ccccc2)c2ccccc21	none
O=C(CNC(=O)c1ccccc1)N/N=C/c1ccc([N+](=O)[O-])o1	T cruzi inh 59.0
c1ccc(-c2onc(-c3ccco3)c2-c2ccc3[nH]ccc3c2)cc1	CSC inhib 120
Cc1ccc(S(=O)(=O)N2CCC(NC(=O)C3CCCCC3)CC2)cc1	none
CNCc1ccccc1Sc1ccc(O)c(O)c1	CSC inhib 85.3 (no result: CHOP UPR activ, Mdm2 MdmX PPI, XBP1 UPR activ)
CC1CC(NC(=O)C2(C)CC2(Cl)Cl)CC(C)(C)C1 (centres undefined)	none
C=CCOCC(O)Cn1c(N2CCCC2)nc2c1c(=O)[nH]c(=O)n2C (centres undefined)	none
CCCC(C(=O)Nc1ccc(S(=O)(=O)N2CCCC2)cc1)c1ccccc1 (centres undefined)	none (no result: Beta cell apopt)
Oc1ccc(Cn2ccnc2)c2cccnc12	none (no result: CSC inhib)
CCOC(=O)c1nn(-c2ccc(Cl)cc2)c2nnc(Cc3ccccc3)c(=O)n12	none
Cc1ccc(NCC(=O)N/N=C\c2ccc([N+](=O)[O-])o2)cc1	none
COC(=O)[C@@H](NC(=O)NCc1ccco1)C(C)C	none
COc1cc2c(cc1OC)CN(c1nc(-c3cccnc3)nc3ccccc13)CC2	T cruzi inh 55.2
CCCCCCSc1cccc(-c2nc3ccc(C)cn3c2NCc2ccccc2)c1	CSC inhib 80
O=[N+]([O-])c1ccc(S(=O)(=O)N2CCN(c3ccnc4cc(Cl)ccc34)CC2)cc1	T cruzi inh 59.5
COc1cc(CNC(C)c2ccccc2)cc(Br)c1OCc1ccccc1 (centres undefined)	CSC inhib 112
CCC(=C(c1ccc(OC)cc1)c1ccc(OC)cc1)c1cn(CC(O)CN2CCN(C)CC2)c2ccccc12 (centres undefined)	CSC inhib 107 (no result: CHOP UPR activ, Mdm2 MdmX PPI, XBP1 UPR activ, T cruzi inh)
C=CCN(CC=C)S(=O)(=O)c1ccc2nsnc2c1	none
COc1ccc2[nH]c(C(O)(Cc3cccnc3)Cc3cccnc3)cc2c1	T cruzi inh 57.5
CC(C)CC(NC(=O)C(NC(=O)C(Cc1ccc(OCc2ccccc2)cc1)NC(=O)OC(C)(C)C)C(C)C)C(N)=O (centres undefined)	CSC inhib 138
Cc1ccc(N2C(=O)CC(N(CCc3ccccc3)C(=S)Nc3ccc(N(C)C)cc3)C2=O)cc1 (centres undefined)	CSC inhib 94.5
CC[C@@]1(C(=O)OC)N[C@H](CN(C)C(=O)Nc2ccccc2)[C@@H]2C(=O)N(Cc3ccccc3)C(=O)[C@@H]21	none (no result: CSC inhib, T cruzi inh, Beta cell apopt)
Cc1cc(C(=O)N2CCc3ccccc3C2)on1	none
O=C(Nc1ccccc1N1CCCC1)c1cccc(-c2cc3ccccc3oc2=O)c1	CSC inhib 90
O=C(Nc1ccccc1)C12CC3CC(C1)CC(n1cnc([N+](=O)[O-])n1)(C3)C2	T cruzi inh 55.2
CCOCCCn1c(=N)c(C(=O)NCc2ccc3c(c2)OCO3)cc2c(=O)n3cccc(C)c3nc21	T cruzi inh 58
Cc1cccc(NC(=O)CSc2cccc3cccnc23)c1	none
CC(=O)Nc1ccc(S(=O)(=O)c2ccc([N+](=O)[O-])cc2)cc1	T cruzi inh 70
OC(COc1ccc2cc(Br)ccc2c1)CN1CCCC1 (centres undefined)	T cruzi inh 70 (no result: CSC inhib)
CC1CCCC(C)N1C(=O)CN1C(=O)NC2(CCOc3ccccc32)C1=O (centres undefined)	none (no result: CSC inhib, T cruzi inh, Beta cell apopt)
CC(=O)N[C@@H](Cc1c[nH]c2ccccc12)C(=O)NCc1ccccc1	none (no result: Beta cell apopt)
COc1ccc(C2/C=C\CN(C(=O)OCC3c4ccccc4-c4ccccc43)CC(=O)N2Cc2cccc(F)c2)cc1 (centres undefined)	none (no result: CSC inhib, T cruzi inh, Beta cell apopt)
COc1cc(C(=O)N(CCN(C)C)CC2CCCN(Cc3ccccc3F)C2)ccc1C (centres undefined)	none (no result: Beta cell apopt)
COc1ccc(CN2CC[C@H]3C=CCc4cccc(c43)C2)cc1	none (no result: T cruzi inh)
